Consider 31 compounds from ChEMBL document CHEMBL1139844, “Synthesis and antimalarial activity of side chain modified 4-aminoquinoline derivatives” (J Med Chem, 2007).

Assay [1] concerns Plasmodium falciparum. Briefly: Antiplasmodial activity against Plasmodium falciparum NF54. It is filed as functional, organism-based.
Assay [2] in a line: Inhibition of beta-hematin polymerization. Also on record: species or system Plasmodium falciparum.
The test system of assay [3] is Plasmodium yoelii. Nature of the assay: Antimalarial activity against Plasmodium yoelii N67 infected in Swiss mice (Mus musculus) at 30 mg/kg, intraperitoneally. It is filed as functional. To be noted: route intraperitoneal. Summed up: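 Swiss mice infected with P. yoelii N-67, dosed ip at 30 mg/kg once daily for four consecutive days; saline-treated controls. Parasitaemia on day 4 gives % suppression = [(C − T)/C] × 100 (C, T = control, treated parasitaemia). Mean survival time counted only for mice dying within the 28-day observation period; survivors beyond 28 days excluded.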

Assay [4] concerns Mus musculus. Briefly: Mean survival time of Swiss mice (Mus musculus) infected with Plasmodium yoelii N67 at 30 mg/kg, intraperitoneally. The settings on record: route intraperitoneal. Format: functional. Summed up:
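Swiss mice infected with P. yoelii N-67; test compounds at 30 mg/kg given intraperitoneally once daily on four consecutive days; saline-treated mice as controls. Mice followed for 28 days; mean survival time (± SE) counted only for mice dying within that period, with survivors beyond 28 days excluded.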

Converted amounts (≈) assume the structure as drawn.

One may read the MIC as the least concentration at which growth counts as inhibited. On to `O=C1c2ccccc2SC(c2c(Cl)cccc2Cl)N1CCNc1ccnc2cc(Cl)ccc12` (stereo not given), for which the results for the IC50 in assay [1] and in assay [2] were 0.291 µM and 0.49 equivalents, respectively. In assay [1], this compound yielded an MIC of 5.88 µM (≈ 3.03 µg/mL).
In assay [1], `O=C1c2ccccc2SC(c2c(Cl)cccc2Cl)N1CCCCNc1ccnc2cc(Cl)ccc12` (stereo not given) displayed an IC50 of 3.07 µM and a minimum inhibitory concentration (MIC) of 13.8 µM (≈ 7.5 µg/mL). Also, the IC50 in assay [2] was determined as 0.97 equivalents.
On the same counts, the results for `O=C1c2ccccc2SC(c2c(Cl)cccc2Cl)N1CCCNc1ccnc2cc(Cl)ccc12` (stereo not given) are 2.19 µM, 9.45 µM (≈ 5 µg/mL) and 0.65 equivalents.
In assay [1], `O=C1CCSC(c2c(Cl)cccc2Cl)N1CCCCNc1ccnc2cc(Cl)ccc12` (stereo not given) displayed an IC50 of 7.15 µM and an MIC of 15.2 µM (≈ 7.5 µg/mL). The IC50 in assay [2] worked out at 0.58 equivalents.
`O=C1c2ccccc2SC(c2ccc(Cl)cc2)N1CCNc1ccnc2cc(Cl)ccc12` (stereo not given) yielded an Activity in assay [3] of 81%. In assay [4], this compound showed an MST of 15.2 days. For the same compound, in assay [1], the IC50 turned out to be 0.013 µM and the MIC was found to be 0.26 µM (≈ 0.125 µg/mL). In assay [2], this compound displayed an IC50 of 0.24 equivalents.
Turning to `O=C1CSCN1CCCCNc1ccnc2cc(Cl)ccc12`, in assay [1], the IC50 stood at 2.65 µM and 5.96 µM (≈ 2 µg/mL) was the least that counted as inhibitory (MIC). In assay [2], this compound displayed an IC50 of 0.91 equivalents.
Regarding `O=C1c2ccccc2SCN1CCNc1ccnc2cc(Cl)ccc12`, in assay [3], the Activity stood at 48.33%. The MST in assay [4] came to 11.4 days. For the same compound, the IC50 worked out at 0.065 µM in assay [1] and 0.94 equivalents in assay [2]. The same compound had an MIC in assay [1] of 0.68 µM (≈ 0.252 µg/mL).
On the same counts, the results for `O=C1CCSC(c2ccc(Cl)cc2)N1CCCCNc1ccnc2cc(Cl)ccc12` (stereo not given) are 62.32%, 13.8 days, 0.271 µM, 0.76 equivalents and 0.54 µM (≈ 0.249 µg/mL).
For `O=C1c2ccccc2SCN1CCCCNc1ccnc2cc(Cl)ccc12`, the results for the IC50 in assay [1] and in assay [2] were 1.51 µM and 0.89 equivalents, respectively. The same compound yielded a minimal inhibitory concentration (MIC) in assay [1] of 2.51 µM (≈ 0.999 µg/mL).
For `O=C1CSC(c2c(Cl)cccc2Cl)N1CCCNc1ccnc2cc(Cl)ccc12` (stereo not given), the Activity in assay [3] came out at 40.08%. In assay [4], this compound displayed an MST of 10.6 days. Besides, in assay [1], the IC50 came to 0.138 µM and the MIC was 0.27 µM (≈ 0.126 µg/mL). The IC50 in assay [2] amounted to 0.39 equivalents.
In assay [1], `CC1SCN(CCNc2ccnc3cc(Cl)ccc23)C1=O` (stereo not given) yielded an IC50 of 1.68 µM and a minimal inhibitory concentration (MIC) of 3.11 µM (≈ 1 µg/mL). This compound also had an IC50 in assay [2] of 1.05 equivalents.
On to `O=C1CCSC(c2c(Cl)cccc2Cl)N1CCCNc1ccnc2cc(Cl)ccc12` (stereo not given), for which, in assay [1], the IC50 was determined as 6.15 µM and 10.4 µM (≈ 5 µg/mL) was the least that counted as inhibitory (MIC). The IC50 in assay [2] is 0.88 equivalents.
The corresponding values for `O=C1c2ccccc2SCN1CCCNc1ccnc2cc(Cl)ccc12` are 0.429 µM, 1.3 µM (≈ 0.499 µg/mL) and 0.78 equivalents.
The corresponding values for `O=C1CSC(c2ccc(Cl)cc2)N1CCNc1ccnc2cc(Cl)ccc12` (stereo not given) are 0.98 µM, 1.2 µM (≈ 0.502 µg/mL) and 0.75 equivalents.
The corresponding values for `O=C1CCSC(c2ccc(Cl)cc2)N1CCNc1ccnc2cc(Cl)ccc12` (stereo not given) are 4.07 µM, 4.62 µM (≈ 2 µg/mL) and 0.47 equivalents.
As to `O=C1CSC(c2ccc(Cl)cc2)N1CCCCNc1ccnc2cc(Cl)ccc12` (stereo not given), the IC50 worked out at 1.98 µM in assay [1] and 0.85 equivalents in assay [2]. The lowest concentration to inhibit growth in assay [1] (MIC) was 4.08 µM (≈ 1.82 µg/mL).
The corresponding values for `O=C1CCSCN1CCCNc1ccnc2cc(Cl)ccc12` are 1.81 µM, 0.96 equivalents and 2.48 µM (≈ 0.833 µg/mL).
On the same counts, the results for `O=C1c2ccccc2SC(c2ccc(Cl)cc2)N1CCCCNc1ccnc2cc(Cl)ccc12` (stereo not given) are 1.27 µM, 0.95 equivalents and 2.17 µM (≈ 1.1 µg/mL).
In assay [3], `O=C1CSC(c2c(Cl)cccc2Cl)N1CCNc1ccnc2cc(Cl)ccc12` (stereo not given) yielded an Activity of 76.08%. The same compound had an MST in assay [4] of 14.6 days. Further, the IC50 was found to be 0.039 µM in assay [1] and 0.46 equivalents in assay [2]. Further, the MIC in assay [1] turned out to be 0.55 µM (≈ 0.249 µg/mL).
As to `O=C1CSCN1CCNc1ccnc2cc(Cl)ccc12`, in assay [1], the IC50 turned out to be 2.14 µM and the MIC is 3.25 µM (≈ 1 µg/mL). For the same compound, the IC50 in assay [2] was determined as 0.98 equivalents.
On to `O=C1CSC(c2c(Cl)cccc2Cl)N1CCCCNc1ccnc2cc(Cl)ccc12` (stereo not given), for which, in assay [1], the IC50 was 3.03 µM and it took 6.17 µM (≈ 2.97 µg/mL) to inhibit growth (MIC). This compound yielded an IC50 in assay [2] of 0.64 equivalents.
On the same counts, the results for `CC1SCN(CCCCNc2ccnc3cc(Cl)ccc23)C1=O` (stereo not given) are 1.29 µM, 5.73 µM (≈ 2 µg/mL) and 0.98 equivalents.
Consider `CC1SCN(CCCNc2ccnc3cc(Cl)ccc23)C1=O` (stereo not given), for which the results for the IC50 in assay [1] and in assay [2] were 2.33 µM and 1.02 equivalents, respectively. For the same compound, the minimal inhibitory concentration (MIC) in assay [1] is 5.65 µM (≈ 1.9 µg/mL).
In assay [1], `O=C1CCSC(c2c(Cl)cccc2Cl)N1CCNc1ccnc2cc(Cl)ccc12` (stereo not given) came in with an IC50 of 3.27 µM and an MIC of 4.28 µM (≈ 2 µg/mL). Besides, the IC50 in assay [2] worked out at 0.45 equivalents.
In assay [3], `O=C1CCSC(c2ccc(Cl)cc2)N1CCCNc1ccnc2cc(Cl)ccc12` (stereo not given) had an Activity of 23.5%. This compound also came in with an MST in assay [4] of 12 days. In addition, in assay [1], the IC50 worked out at 0.014 µM and the MIC worked out at 0.28 µM (≈ 0.125 µg/mL). The IC50 in assay [2] came to 0.62 equivalents.
With `O=C1CCSCN1CCCCNc1ccnc2cc(Cl)ccc12`, the figures for the IC50 in assay [1] and in assay [2] were 1.81 µM and 0.89 equivalents, respectively. In addition, inhibition of growth in assay [1] (MIC) required 2.86 µM (≈ 1 µg/mL).
In assay [1], `O=C1c2ccccc2SC(c2ccc(Cl)cc2)N1CCCNc1ccnc2cc(Cl)ccc12` (stereo not given) gave an IC50 of 1.03 µM and a minimum inhibitory concentration (MIC) of 2.02 µM (≈ 0.999 µg/mL). This compound also returned an IC50 in assay [2] of 0.46 equivalents.
The corresponding values for `O=C1CSC(c2ccc(Cl)cc2)N1CCCNc1ccnc2cc(Cl)ccc12` (stereo not given) are 1.04 µM, 1.16 µM (≈ 0.502 µg/mL) and 0.56 equivalents.
On the same counts, the results for `O=C1CCSCN1CCNc1ccnc2cc(Cl)ccc12` are 2.92 µM, 6.21 µM (≈ 2 µg/mL) and 0.99 equivalents.
The corresponding values for `O=C1CSCN1CCCNc1ccnc2cc(Cl)ccc12` are 1.65 µM, 3.11 µM (≈ 1 µg/mL) and 0.96 equivalents.
Compound `CCN(CC)CCCC(C)Nc1ccnc2cc(Cl)ccc12` (stereo not given) [CHLOROQUINE] came in with an Activity in assay [3] of 99.99%. This compound showed an MST in assay [4] of 20 days. This compound yielded an MIC in assay [1] of 0.39 µM (≈ 0.125 µg/mL).
